# Bioassay records: PubChem BioAssay, several laboratories
# Rows were chosen to be rich in hits. Some 0.83% of all compounds tested hit in one or more screens of this group.
# OXTR ag: human OXTR agonists, primary screen, fluorescence, CHO-OTR cells, Fluo-8 calcium | activation, % at 3 µM | Oxytocin receptor (Homo sapiens), P30559 | 0.32% of 320,000 active | Fluo-8 calcium fluorescence; normalized: DMSO 0%, oxytocin 100% | AID 2435, 2010;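 active = activation above the mean of all tested compounds plus 3 SD, cutoff set per screening run, cut at about 20% in these data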;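 note: peak over basal fluorescence ratio from a 100 s FLIPR kinetic read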
# Target sequence (P30559 whole entry, looked up): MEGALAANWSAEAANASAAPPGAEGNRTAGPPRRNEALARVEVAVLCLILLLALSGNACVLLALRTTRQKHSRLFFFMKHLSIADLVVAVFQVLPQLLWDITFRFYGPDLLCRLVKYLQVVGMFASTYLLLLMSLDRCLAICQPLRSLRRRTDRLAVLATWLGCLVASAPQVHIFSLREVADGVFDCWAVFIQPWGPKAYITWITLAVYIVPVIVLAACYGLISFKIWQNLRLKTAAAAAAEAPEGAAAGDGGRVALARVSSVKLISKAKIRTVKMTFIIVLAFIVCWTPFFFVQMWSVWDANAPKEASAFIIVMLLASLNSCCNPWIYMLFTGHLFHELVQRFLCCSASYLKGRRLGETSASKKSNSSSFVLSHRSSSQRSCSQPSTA
# V1R ag counter: agonists of human V1a receptor, primary screen, counter-screen for OXTR agonist project, fluorescence, CHO-V1R cells; Vasopressin V1a receptor (Homo sapiens), P37288; activation, % at 3 µM; Fluo-8 calcium fluorescence, agonist mode; 0% DMSO, 100% 3 nM vasopressin; AID 2797, 2010; 0.25% of 320,000 active;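 active = activation above the mean activation of all tested compounds plus 3 SD, per screening run, cut at about 20% in these data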;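 note: signal is peak over basal fluorescence ratio across a 100 second FLIPR read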
# CRFBP-R2 agonist: agonists of CRF-BP/CRF-R2 complex, primary screen, cell-based, HEK293, calcium dye fluorescence, uHTS | calcium dye fluorescence (FLIPR); percent of saturating CRF peptide response | activation, % at 13.2 µM | 0.46% of 350,000 active;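 active = activation of at least 50%, plus an integration ratio under a set limit after plate pattern correction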;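 note: plate controls were neutral control wells without compound for no effect and CRF at EC100 for full effect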
# TRPML3 agonist: human TRPML3 channel agonists, primary screen, cell-based, HEK293 TRPML3-YFP, Fluo-8 calcium fluorescence, 3 µM; Mucolipin-3 (Homo sapiens), Q8TDD5; 100% = the carbachol control signal; activation, % at 3 µM; 0.29% of 220,000 active;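 active = activation above its plate's cutoff, the mean activation of the plate's test wells plus 3 SD, cut at about 12% in these data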;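 note: 0% = DMSO only wells and 100% = carbachol wells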
#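 Test system: HEK293 cells stably carrying human TRPML3-YFP; Doses: single dose, 3 µM final nominal compound, 0.3% DMSO final; Schedule: dye loading 1 h 37 °C then 30 min ambient, 125 s read; Technique: Fluo-8 calcium fluorescence; Benchmarks: high control carbachol 87 µM, low control DMSO.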
# OXTR potentiator: human OXTR potentiators, primary screen, fluorescence, CHO-OTR cells, Fluo-8 calcium; activation, % at 3 µM; 0.061% of 320,000 active; AID 2445, 2010; Oxytocin receptor (Homo sapiens), P30559; Fluo-8 calcium fluorescence, potentiator mode; 0% = oxytocin EC15, 100% = EC100;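 active = activation above that plate's cutoff, the mean activation of tested compounds plus 3 SD, cut at about 6.6% in these data, passing the limit was not always enough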;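 note: 100% uses oxytocin at 75 nM as the full agonist control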
#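 System: human OTR in CHO cells; Also added: sub-maximal oxytocin, roughly EC15; Timing: compound 6 min at room temperature before oxytocin, 100 s read; Technique: Fluo-8 intracellular calcium fluorescence, ex 470-495, em 515-575 nm; Controls: oxytocin EC15 low and EC100 high; Replication: singlicate.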
# zfTRPN1 agonist: zebrafish TRPN1 channel agonists, primary screen, cell-based, HEK293, calcium fluorescence | transient receptor potential cation channel N1 (TRPN1/NompC), Danio rerio | HEK293 zebrafish TRPN1-YFP, Fluo-8 calcium fluorescence; 100% = response to 87 µM carbachol | activation, % at 3 µM | 0.18% of 220,000 active;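 active = activation above its plate's cutoff, the mean activation of test wells on that plate plus 3 SD, cut at about 19% in these data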;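 note: 0% = DMSO alone and 100% = 87 µM carbachol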
#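 Assay system: Zebrafish TRPN1-YFP in HEK293 cells | Incubation: Dye loading 1 h at 37 °C, then 30 min room temperature | Measured by: Kinetic Fluo-8 fluorescence, ex 470-495, em 515-575 nm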
# Starred values were filed as active, the others as inactive; x = not tested or not shown.
SMILES,OXTR ag,V1R ag counter,CRFBP-R2 agonist,TRPML3 agonist,OXTR potentiator,zfTRPN1 agonist
N=c1c2c(-c3ccccc3)c(-c3ccccc3)n(Cc3ccco3)c2ncn1Cc1ccccc1,21*,23*,1,1,-19,0
CC(=O)c1cc(NC(=O)c2ccc(C)cc2)c(=O)oc1C,1,0,-2,1,-1,0
COc1ccc(OC)c(NC(=O)CSc2nnc(NC(=O)c3ccco3)s2)c1,2,9,-2,x,-7,x
CCOC(=O)C1CCN(C(=O)c2ccc(OCC(=O)Nc3cccc(C(F)(F)F)c3)c(OC)c2)CC1,12,10,-1,x,-17,x
O=C(O)c1cccc(-c2ccc(/C=c3/sc4nc5ccccc5n4c3=O)o2)c1,3,5,69*,2,-4,4
CC(C)CCN1C(=O)c2cccc3c(N)ccc(c23)C1=O,128*,170*,166*,x,-20,x
CC1CC(C)CN(CCCNC(=O)CN2C(=O)c3cccnc3Oc3ccc(Cl)cc32)C1 (configuration not stated),1,1,-2,x,-1,x
Cn1c(/C(C#N)=C/c2ccc(O)cc2)nc2ccccc21,2,0,1,0,-4,-1
O=C(C1CCCC1)N1CCCC(Nc2ccc(F)cc2)C1 (configuration not stated),-2,-1,117*,x,0,x
CCOc1ccc(/C=N/NC(=O)c2nnn(-c3nonc3N)c2-c2cccs2)cc1,35*,22*,8,x,-11,x
CCOc1cc(/C=C/C(=O)c2ccc(OC)c(CN3CCOCC3)c2)cc(Br)c1O,14,20,58*,x,-6,x
CCN(CC)c1ccc(C(=O)NNC(=O)C2CCN(c3ncnc4sc(C)c(C)c34)CC2)cc1,x,x,0,x,x,x
CCOC(=O)N1CCN(CC(O)c2ccc3c(c2)CCN3)CC1 (configuration not stated),0,0,0,0,-5,1
CCN1/C(=C/c2ccc3cc(C)ccc3[n+]2CC)Sc2cc(C)ccc21,x,x,131*,13*,x,33*
COc1ccc(/C=C2\CCCc3c2nc2ccccc2c3C(=O)O)cc1OC,2,14,x,19*,-9,40*
COc1ccc(NC(=O)CN(C)C(=O)CSc2ccc3c(c2)OCCO3)cc1,0,-1,181*,x,8,x
Cn1c(-c2c(N)n(-c3ccccc3)c3nc4ccccc4nc23)nc2ccccc21,3,3,86*,2,0,6
CC(C)OC(=O)c1c2c(n3ccccc13)C(=O)c1ccccc1C2=O,25*,31*,182*,5,-17,10
CC(C)(C)C(=O)NN=C1CCC(c2ccccc2)CC1 (configuration not stated),x,x,4,x,x,x
CC(C)(C)c1ccc(C(=O)NC(=S)NNC(=O)c2cccs2)cc1,101*,93*,290*,5,-11,19*
COc1ccc(/C(C#N)=C/c2ccccn2)cc1,-2,-1,0,2,-11,0
O=C(CN1C(=O)NC2(CCCCC2)C1=O)NCCCSc1ccccc1,0,0,2,x,-3,x
O=C(COC(=O)C12CC3CC(CC(O)(C3)C1)C2)Nc1cccc(Br)c1,x,x,2,x,x,x
CC(=O)Oc1ccc2c(c1)O/C(=C\c1ccncc1)C2=O,8,8,127*,5,4,8
Cc1cc(Cl)ccc1OC(C)C(=O)Nc1ccccc1N1CCOCC1 (configuration not stated),-2,0,110*,177*,-11,46*
SMILES,OXTR ag,V1R ag counter,CRFBP-R2 agonist,TRPML3 agonist,OXTR potentiator,zfTRPN1 agonist
Cc1cccc(Nc2nc(-c3ccc(O)cc3O)cs2)n1,0,1,0,x,-4,x
CN(C)NC(=S)Nc1ccc2nc(-c3ccccn3)c(-c3ccccn3)nc2c1,1,0,59*,1,-4,1
Cc1ccc(C(=O)N/C(=C\c2ccc(-c3cccc([N+](=O)[O-])c3)o2)C(=O)NC(C)(C)C)cc1,-2,0,0,-1,0,-1
CCCOc1ccc(C(=O)NNC(=S)NC(C)=O)cc1,-2,-2,-1,-2,-8,-3
Cc1c(C(=O)N(CCC#N)c2ccccc2)sc2nc3n(c(=O)c12)CCCC3,-2,0,0,x,-3,x
Fc1ccc(C2=CC(c3ccco3)n3ncnc3N2)cc1 (configuration not stated),2,5,65*,0,4,-1
O=S(=O)(Nc1ccccc1)c1ccc(Oc2ncc(C(F)(F)F)cc2Cl)cc1,30*,22*,32,4,-25,7
Cc1ccc2[nH]c(C(=O)N/N=C/c3ccccc3C(=O)O)c(-c3ccccc3)c2c1,0,1,72*,x,-7,x
CCCOc1ccc(OC(=O)c2ccc(Br)o2)cc1,42*,64*,2,0,-24,0
CN1Cc2sc(NC(=S)NC(=O)c3ccccc3)c(C#N)c2CC1(C)C,32*,34*,93*,5,-10,7
CCCOc1ccc(C(=O)NNC(=S)NC(=O)c2ccco2)cc1,95*,98*,137*,41*,-21,44*
O=C(CCC(=O)Nc1ccccc1Cl)NNC(=O)Nc1cccc([N+](=O)[O-])c1,2,1,-2,x,6,x
CCC(=O)c1ccc(OCC(O)CN2CCN(S(=O)(=O)c3ccc(NC(C)=O)cc3)CC2)cc1 (configuration not stated),0,1,2,x,-1,x
Cc1cccc(N2C(=O)c3cccc4cccc(c34)C2=O)c1,-2,0,-7,x,-5,x
O=C(NNC(=S)NC(=O)c1cccc([N+](=O)[O-])c1)c1ccc(Br)cc1,9,2,122*,x,-9,x
CCCOc1ccc(Cn2c(=O)oc3ccc(C)cc32)cc1,-3,-1,0,x,-8,x
CN(Cc1ccccc1)C(=O)c1cccc(NC(=O)Cc2ccc(NC(=O)C3CCN(C(=O)C4CC4)CC3)cc2)c1,x,x,-2,x,x,x
C#CCOCCOCCOCCNc1nc(N2CCN(C(=O)Cn3cc(CC(C)O)nn3)CC2)nc(N2CCN(C(=O)[C@H](CCCCN)n3cc(CC(C)O)nn3)CC2)n1 (some centres not stated),x,x,-1,x,x,x
